Paper PMC7305479 (Russian Journal of Bioorganic Chemistry, 2020)

Legend:
[1] = system: respiratory syncytial virus A2; assay: Antiviral activity against respiratory syncytial virus in HEp-2 culture; format: cell-based, Human respiratory syncytial virus (RSV); conditions: for SI (selectivity index, CC50/EC50): RSV, HEp-2 cells
Method in brief: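 HEp-2 monolayers infected with 10-fold dilutions (10–1–10–7) of RSV A2. Test compound was pre-applied 1 h in 3-fold dilutions, starting from the CC50-level concentration made from a 2000 µg/mL DMSO stock. It was re-added at double concentration with virus for 1 h, then washed out and re-applied for 6 days at 37°C, 5% CO2. Read-out was acetone-fixed cell-ELISA (TMB, OD 450 nm), with Reed–Muench titers.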

HEp-2 culture = assay: Cytotoxicity measurement; format: cell-based; conditions: for CC50: MTT, 24 h
Method in brief: (§1)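 Test compound was diluted 2-fold in medium from 2000 µg/mL DMSO stocks and applied to washed monolayers for 24 h at 37°C, 5% CO2. Cells were PBS-washed, then given MTT ([…] in medium) for 1.5 h. The product was dissolved in 96% ethanol and OD read at 535 nm. CC50 was derived from the data by curve analysis.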

[2] = system: parainfluenza type 3 strain v2932; assay: microbe, parasite or virus in culture; format: cell-based, Human parainfluenza virus type 3 (PIV-3); conditions: for SI (selectivity index, CC50/EC50): PIV-3, HEp-2 cells
[3] = system: broad spectrum of enveloped viruses; conditions: cited from earlier work
[4] = system: influenza virus strain A/PR/8/34 (H1N1); assay: organism not typed; format: cell-based, Influenza A virus (IVA); conditions: for SI (selectivity index, CC50/EC50): Influenza A virus, MDCK cells
MDCK cell culture = assay: Cytotoxicity measurement; format: cell-based
Method in brief: as §1

Cytotoxicity measurement [5] = format: cell-based; conditions: human, HEp-2 cells
Method in brief: as §1

herpes simplex type 1 = conditions: cited from earlier work
Cytotoxicity measurement [6] = format: cell-based; conditions: dog, MDCK cells
Method in brief: as §1

tick-borne encephalitis = conditions: cited from earlier work
Solubility = format: physicochemical
[7] = human respiratory syncytial virus, HEp-2

Row | Compound | antiviral activity (in words) [3] | SI (selectivity index, CC50/EC50) [1] | EC50 [1, 7] | CC50 at 24 h (Cytotoxicity measurement [5]) | EC50 ([2]; Human respirovirus 3, HEp-2) | SI (selectivity index, CC50/EC50) [2] | SI (selectivity index, CC50/EC50) [4] | EC50 ([4]; MDCK) | CC50 at 24 h (Cytotoxicity measurement [6]) | other results
1 | O=c1[nH]c(=O)n([C@@H]2O[C@H](CO)[C@@H](O)[C@@H]2O)cc1C#Cc1ccc2c3cccc4cccc(c5cccc1c52)c43 [aUY11 (II), 5-(perylen-3-ylethynyl)-arabino-uridine] | highly active | – | – | – | – | – | – | – | – | EC50 ([1]; RSV A2 in HEp-2 cells): 2.3 ± 0.1 µM; CC50 (HEp-2 culture; HEp-2 culture (PIV-3 columns)): 998 ± 59 µM; CC50 (HEp-2 culture; HEp-2 culture (RSV columns)): 998 ± 59 µM; EC50 ([2]; PIV-3 strain v2932 in HEp-2 cells): 1.3 ± 0.3 µM; EC50 ([4]; Influenza A virus A/PR/8/34 (H1N1) in MDCK cells): 5.2 ± 0.4 µM; CC50 (MDCK cell culture; MDCK cell culture (IVA columns), MTT, 24 h): 894 ± 23 µM
2 | CC(C)(C)C(=O)OCn1c(=O)c(C#Cc2ccc3c4cccc5cccc(c6cccc2c63)c54)cn(CC(=O)O)c1=O [cm1pUY11 (III), 1-carboxymethyl-3-pivaloyloxymethyl-5-(perylen-3-ylethynyl)uracil] | – | 24 | 1.9 ± 0.1 µM | 45 ± 3.4 µM | 4.3 ± 0.2 µM | 10 | 68 | 0.5 ± 0.02 µM | 34 ± 1.9 µM | cytotoxic properties (in words) (HEp-2 culture; HEp-2 cell culture, compared with the other three compounds): significantly more pronounced cytotoxic properties; antiviral activity (in words) (herpes simplex type 1): activity; cytotoxic properties (in words) (MDCK cell culture; MDCK cell culture, compared with the other three compounds): significantly more pronounced cytotoxic properties; antiviral activity (in words) (tick-borne encephalitis): activity
3 | O=c1[nH]c(=O)n([C@H]2C[C@H](O)[C@@H](CO)O2)cc1C#Cc1ccc2c3cccc4cccc(c5cccc1c52)c43 [dUY11 (I), 5-(perylen-3-ylethynyl)-2′-deoxy-uridine] | highly active | 330 | 1.8 ± 0.2 µM | 598 ± 44 µM | 2.2 ± 0.5 µM | 270 | 180 | 2.7 ± 0.7 µM | 492 ± 56 µM | –
4 | O=c1[nH]c(=O)n([C@@H]2O[C@H](CO)[C@@H](O)[C@H]2O)cc1C#Cc1ccc2c3cccc4cccc(c5cccc1c52)c43 [rUY11 (IV), 5-(Perylen-3-ylethynyl)uridine] | – | 84 | 7.1 ± 0.2 µM | 599 ± 23 µM | 2.9 ± 0.4 µM | 210 | 100 | 6.4 ± 1.2 µM | 658 ± 34 µM | solubility in DMSO (Solubility; DMSO): fairly soluble; solubility in water (Solubility; water): only slightly soluble
